Assay outcomes deposited in PubChem BioAssay by The Scripps Research Institute Molecular Screening Center.
PAFAH2 FP inh = inhibitors of human PAFAH2; recombinant PAFAH2, FP-rhodamine activity probe, fluorescence polarization; Q99487; inhibition, % at 3.39 µM; AID 492956; actives 0.99% (n = 340,000);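 active = inhibition above the mean over all tested compounds plus 3 SD, cut at about 30% in these data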;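 also: inhibitors block probe labeling of enzyme so polarization drops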
pPAFAH inh = inhibitors of human plasma PAF acetylhydrolase (pPAFAH). recombinant pPAFAH, FP-rhodamine probe fluorescence polarization. Q13093. actives 1.5% (n = 330,000). inhibition, % at 3.39 µM;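 active = inhibition above the mean inhibition across the screen plus 3 SD, cut at about 25% in these data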;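 also: inhibitors block binding of the rhodamine activity-based probe so polarization drops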
HTRA1 inh = HTRA1 (human) protease inhibition; Q92743; recombinant HTRA1, FP-rhodamine activity-based probe, fluorescence polarization; inhibition, % at 5.96 µM; actives 0.5% (n = 340,000); in the data active = inhibition above about 36%
PAFAH1B3 inh = inhibitors of human PAFAH1B3 | recombinant PAFAH1B3, FP-rhodamine probe, fluorescence polarization | actives 0.28% (n = 340,000) | inhibition, % at 3.39 µM | AID 492972;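 active = inhibition above the screen-wide average of all tested compounds plus 3 SD, cut at about 25% in these data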
mABHD4 FP = ABHD4 (mouse) inhibition, primary FP screen; Q8VD66; purified mABHD4, FP-Rh probe fluorescence polarization; inhibition, % at 8.92 µM; actives 0.54% (n = 370,000); AID 720543;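 active = inhibition exceeding the mean over every tested compound plus 3 SD, cut at about 30% in these data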
Target sequence (Q8VD66 whole entry, looked up): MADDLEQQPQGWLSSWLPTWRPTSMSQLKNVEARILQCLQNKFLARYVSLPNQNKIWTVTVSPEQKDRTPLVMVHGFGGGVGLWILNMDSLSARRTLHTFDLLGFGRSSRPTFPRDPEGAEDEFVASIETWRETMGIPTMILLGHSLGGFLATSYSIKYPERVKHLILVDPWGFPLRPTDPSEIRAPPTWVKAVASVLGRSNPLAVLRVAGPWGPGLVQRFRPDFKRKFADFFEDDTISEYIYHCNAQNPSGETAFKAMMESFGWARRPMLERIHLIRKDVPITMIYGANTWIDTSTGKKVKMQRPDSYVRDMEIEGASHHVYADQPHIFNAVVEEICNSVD
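Test system: mABHD4 protein; Read-out basis: % inhibition; Incubation: 45 min + 60 min at 25 °C; Repeats: single replicate; Technique: fluorescence polarization with parallel and perpendicular emission, 525/598 nm; Compound: 8.92 µM, single dose; Benchmarks: full inhibition S159A mutant plus DMSO, zero as sample-well median.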
PAFAH1B2 inh = PAFAH1B2 (human) inhibition | P68402 | recombinant PAFAH1B2, FP-rhodamine activity probe, fluorescence polarization | inhibition, % at 3.39 µM | actives 1.2% (n = 340,000) | AID 492953;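 active = inhibition above the mean of all tested compounds plus 3 SD, cut at about 24% in these data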
HTRA1 conf = confirmation of human HTRA1 inhibitors; AID 540248; inhibition, % at 5.96 µM; actives 66% (n = 1,600); recombinant HTRA1, FP-rhodamine activity-based probe, fluorescence polarization; shares compounds with HTRA1 inh;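 active = mean inhibition over three repeats above a set limit taken from the earlier primary screen, cut at about 37% in these data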;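 also: inhibitors block probe binding so polarization drops and inhibition rises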
Numbers stand for hits; i = inactive; nt = no result given. Most compounds without a hit are left out; they make up all but 2.8% or so of the library.

SMILES | PAFAH2 FP inh | pPAFAH inh | HTRA1 inh | PAFAH1B3 inh | mABHD4 FP | PAFAH1B2 inh | HTRA1 conf
O=C(O)c1cccc2cccc(-c3c4ccc(=O)c(O)c-4oc4c(O)c(O)ccc34)c12 | 69 | nt | 50 | 66 | 48 | 62 | 50
Nc1cccc(Nc2nc(OC(C(F)(F)F)C(F)(F)F)nc(OC(C(F)(F)F)C(F)(F)F)n2)c1 | i | i | 37.8 | i | i | i | i
COC(=O)[C@]12C[C@H](CC(=O)NCc3cccc(C(F)(F)F)c3)C(=O)N(Cc3ccco3)C1=C[C@H](C(C)C)O[C@@H]2C1CC1 | nt | nt | nt | nt | i | nt | nt
CN(C)c1ccc(N/C=C/C(=O)c2ccc(F)cc2)cc1 | i | 31.4 | 53.0 | i | nt | i | i
COc1ccc(NC(=O)c2cc3ccccc3cc2O)cc1 | i | 32.0 | 39.2 | i | i | i | i
Oc1c(Cl)cc(CN2CCOCC2)c2cccnc12 | i | 28 | 41 | i | i | i | i
O=C(c1ccccc1)C1CCN(c2ncnc3sccc23)CC1 | nt | nt | nt | nt | i | nt | nt
O=C1CCC[C@H]2Cc3nc4ccccc4cc3C[C@]23CCCN13 | nt | nt | nt | nt | i | nt | nt
NNc1ccc([N+](=O)[O-])c2[nH][nH]c(=O)c12 | nt | nt | 52 | nt | 54 | nt | 49
COc1ccc(CC(/C=C/c2ccc(F)cc2)c2ccccc2)cc1 (stereo unspecified) | nt | nt | nt | nt | i | nt | nt
C[C@H](c1ccccc1)N1C[C@@H](COCc2ccccc2)Oc2cccc(Oc3ccc(C(C)(C)C)cc3)c2S1(=O)=O | nt | nt | nt | nt | i | nt | nt
CC(C)(C)c1ccc(O)c(O)c1 | i | i | 37.8 | i | i | i | 60.3
CCN1c2ccccc2N(C)C1(C)c1ccccc1 (stereo unspecified) | i | i | 42 | i | nt | i | i
CCOC(=O)Nc1ccc(NCc2ccc(F)cc2)nc1N | i | i | 60 | i | i | i | i
Cc1ccc(C(=O)/C=C/N(C)C)o1 | i | i | i | i | i | i | nt
O=S(=O)(O)c1cc(O)ccc1O | i | i | i | i | i | i | nt
O=C(N/N=C/c1cc(Br)ccc1O)c1ccncc1 | i | i | i | i | i | i | nt
Cc1nc(N)sc1-c1csc(Nc2ccc(Cl)cn2)n1 | i | i | 42.0 | i | i | i | 37.4
CCC(c1ccccc1)c1nc(-c2cccnc2)no1 (stereo unspecified) | i | i | i | i | i | i | nt
Cc1sc2ncnc(N/N=C/c3ccccc3O)c2c1C | i | i | 59.7 | i | i | i | 60.6
CN1/C(=C/C=C/c2n(C)c3cc([N+](=O)[O-])c([N+](=O)[O-])cc3[n+]2C)C(C)(C)c2ccccc21 | nt | nt | 42.1 | nt | i | nt | 41.5
COc1cc(C)c2sc3ccccc3c(=O)c2c1NCCN(C)C | nt | nt | 36 | nt | i | nt | 44
CC1C=CC=CCCC=CC=CC=CC=CC(OC2O[C@H](C)[C@@H](O)[C@H](N)[C@@H]2O)CC(O)C(C(=O)O)C(O)CC(=O)CC(O)C(O)CCC(O)CC(O)CC(O)CC(=O)OC(C)C(C)C1O (stereo partly specified) | nt | nt | nt | nt | i | nt | nt
O=C(Oc1c(CN2CCOCC2)cc(Cl)c2cccnc12)c1ccccc1 | i | i | 37 | i | i | i | i
Cc1nc(N2CCN(C(=O)C3CC3)CC2)c2c3c(sc2n1)CC(C)CC3 (stereo unspecified) | nt | nt | nt | nt | i | nt | nt
SMILES | PAFAH2 FP inh | pPAFAH inh | HTRA1 inh | PAFAH1B3 inh | mABHD4 FP | PAFAH1B2 inh | HTRA1 conf
C/C(=N\Nc1nc(-c2cc(C)ccc2C)cs1)c1cc2c(ccc3ccccc32)oc1=O | i | i | 53 | i | i | i | i
COc1ccc(/C=N/NC(=O)c2ccc(C)cc2)cc1CN1CCN(c2ccc(F)cc2)CC1 | i | i | i | i | nt | i | nt
COc1ccc(S[C@]2(C(=O)N3CCN(c4ncccn4)CC3)CC(=O)N(S(=O)(=O)c3ccc(F)cc3)[C@@H]2c2ccc(OC)cc2)cc1 | nt | nt | nt | nt | i | nt | nt
Cc1[nH]n(-c2ccccc2)c(=O)c1N=Nc1ccccc1O | i | nt | 43 | i | i | i | i
CN1c2ccccc2N(C)C1(C)c1ccccc1 | i | i | i | i | i | i | nt
COc1cc(OC)cc(C(=O)Oc2c(CN3CCOCC3)cc(Cl)c3cccnc23)c1 | i | i | 38 | i | i | i | i
O=C(NCc1ccco1)C1CCCN(S(=O)(=O)c2ccccc2F)C1 (stereo unspecified) | nt | nt | nt | nt | i | nt | nt
